Data set [1] can be described thus: Antimicrobial activity against […] faecalis ATCC 29212 after 18 to 20 hrs by microbroth dilution method. The data set is classed as functional. The essentials:
(§1)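 Microbroth dilution per NCCLS (2001): midlog-phase bacteria at 2 × 10^6 CFU/mL in Mueller-Hinton medium mixed 1:1 with MH broth containing peptide in serial 2-fold dilutions (20% ethanol), range 0.75-24 µM. Incubated 18–20 h at 37 °C; growth read as absorbance at 600 nm. MIC taken as the lowest peptide concentration giving 100% growth inhibition.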
A general note: In broth dilution the organism is exposed to a series of concentrations in liquid medium.

The next data set relates to Pseudomonas aeruginosa. In words: Antimicrobial activity against Pseudomonas aeruginosa ATCC 15692 after 18 to 20 hrs by microbroth dilution method. The data set is classed as functional. The essentials:
as §1

Data set [2] relates to Staphylococcus epidermidis. Nature of the data set: Antimicrobial activity against Staphylococcus epidermidis ATCC 12228 after 18 to 20 hrs by micro-broth dilution method. The data set is classed as functional. The method, boiled down:
as §1

Data set [3] is described as follows: Toxicity assessed as hemolytic activity in human erythrocytes at 24 uM after 30 mins. The data set is classed as cell-based, Erythrocyte. As to conditions: read-out: Activity. The essentials:
(§2)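 Human erythrocyte suspension in 0.9% (w/v) NaCl incubated 30 min at 37 °C with gentle mixing alongside serial 2-fold peptide dilutions (peptide dissolved in 20% ethanol). After centrifugation, supernatant absorbance read at 415 nm. Complete lysis reference obtained by suspending erythrocytes in distilled water.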

The test system of another data set is Priestia megaterium. In words: Antimicrobial activity against Bacillus megaterium Bm11 after 18 to 20 hrs by micro-broth dilution method. The data set is classed as functional. The essentials:
as §1

For the next data set, the system named is Saccharomyces. Nature of the data set: Antimicrobial activity against Saccharomyces pombe after 18 to 20 hrs by micro-broth dilution method. The data set is classed as functional. The essentials:
(§3)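 Yeasts tested by NCCLS (2001) microbroth dilution in Winge medium: cells mixed 1:1 with medium containing peptide in serial 2-fold dilutions (20% ethanol), range 0.75-24 µM. Incubated 18–20 h at 30 °C; absorbance read at 600 nm. MIC defined as the peptide concentration giving 100% growth inhibition.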

For another data set, the system named is Saccharomyces cerevisiae. Nature of the data set: Antimicrobial activity against Saccharomyces cerevisiae after 18 to 20 hrs by micro-broth dilution method. The data set is classed as functional. The essentials:
as §3

The subject of data set [4] is Staphylococcus aureus. Nature of the data set: Antimicrobial activity against Staphylococcus aureus ATCC 25923 after 18 to 20 hrs by micro-broth dilution method. The data set is classed as functional. The essentials: as §1
Data set [5] is described as follows: Toxicity assessed as hemolytic activity in human erythrocytes at 3 uM after 30 mins. The data set is classed as cell-based, Erythrocyte. Particulars: read-out: Activity. The method, boiled down: as §2
The test system of a further data set is Escherichia coli. In words: Antimicrobial activity against Escherichia coli D21 after 18 to 20 hrs by micro-broth dilution method. The data set is classed as functional. The method, boiled down: as §1
A further data set has as its system Staphylococcus capitis. In words: Antimicrobial activity against Staphylococcus capitis after 18 to 20 hrs by micro-broth dilution method. The data set is classed as functional. The method, boiled down: as §1
Data set [6] has as its system Yersinia pseudotuberculosis. Nature of the data set: Antimicrobial activity against Yersinia pseudotuberculosis YP3 after 18 to 20 hrs by micro-broth dilution method. The data set is classed as functional. The method, boiled down:
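Microbroth dilution per NCCLS (2001). Mid-log bacteria at 2 × 10^6 CFU/mL in Mueller-Hinton broth are mixed 1:1 with MH broth holding serial 2-fold peptide dilutions in 20% ethanol, range 0.75-24 µM. Plates are incubated 18–20 h at 37 °C and growth is read as A600. MIC is the lowest concentration giving 100% growth inhibition.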

A further data set has as its system Pseudomonas syringae. In words: Antimicrobial activity against Pseudomonas syringae pv tabaci after 18 to 20 hrs by micro-broth dilution method. The data set is classed as functional. The method, boiled down: as §1
The test system of a further data set is Streptococcus pyogenes. Nature of the data set: Antimicrobial activity against Streptococcus pyrogenes ATCC 21547 after 18 to 20 hrs by micro-broth dilution method. The data set is classed as functional. The method, boiled down: as §1
In data set [7] the test system is Staphylococcus aureus. In words: Antimicrobial activity against Staphylococcus aureus Cowan 1 after 18 to 20 hrs by micro-broth dilution method. The data set is classed as functional. The essentials: as §1
Data set [8] can be described thus: Toxicity assessed as hemolytic activity in human erythrocytes at 12 uM after 30 mins. The data set is classed as cell-based, Erythrocyte. As to conditions: read-out: Activity. The essentials:
as §2

The nature of data set [9]: Toxicity assessed as hemolytic activity in human erythrocytes at 6 uM after 30 mins. The data set is classed as cell-based, Erythrocyte. Particulars: read-out: Activity. The essentials: as §2
The test system of the next data set is Candida albicans. Nature of the data set: Antimicrobial activity against Candida albicans ATCC 10231 after 18 to 20 hrs by micro-broth dilution method. The data set is classed as functional. The essentials: as §3

This is an account of results in ChEMBL document CHEMBL1144825, “A different molecular mechanism underlying antimicrobial and hemolytic actions of temporins A and L” (J Med Chem, 2008).

One may read the MIC as the smallest concentration in the dilution series that meets the test's criterion for growth inhibition. The low end stands for greater potency, the high end for weaker potency. In the case of H-FVQWFSKFLGRIL-NH2 [TEMPORIN L], the MIC came to 6 µM in [1]; 24 µM in the data set with Pseudomonas aeruginosa; 3 µM in data set [2]; 1.5 µM in the data set with Priestia megaterium; 6 µM in the data set on Saccharomyces; 6 µM in the data set on Saccharomyces cerevisiae. The MIC worked out at 3 µM in the data set on Staphylococcus aureus [4]; 12 µM in the data set on Escherichia coli; 1.5 µM in the data set on Staphylococcus capitis; 3 µM in data set [6]; 6 µM with Pseudomonas syringae; 6 µM in the data set with Streptococcus pyogenes. The minimum inhibitory concentration (MIC) in the data set with Staphylococcus aureus [7] is 3 µM; in the data set on Candida albicans, 12 µM. In data set [3], the hemolysis at 0.5 h, 24 µM came out at 94%. The hemolysis at 0.5 h, 3 µM in data set [5] amounted to 13%. In addition, the hemolysis at 0.5 h, 12 µM in [8] is 92%. The hemolysis at 0.5 h, 6 µM in [9] turned out to be 48%.
As to “H-FLQLIGRVLSGIL-NH2 [GLN-TA, TEMPORIN A]”, the minimum inhibitory concentration (MIC) is 6 µM in data set [1]; above 24 µM with Pseudomonas aeruginosa; 1.5 µM in data set [2]; 0.75 µM against Priestia megaterium; 3 µM in the data set with Saccharomyces; 6 µM against Saccharomyces cerevisiae. Moreover, the MIC is 1.5 µM in the data set on Staphylococcus aureus [4]; above 24 µM in the data set on Escherichia coli; 1.5 µM in the data set on Staphylococcus capitis; 6 µM in data set [6]; above 24 µM in the data set on Pseudomonas syringae; 6 µM against Streptococcus pyogenes. In addition, the results for the MIC against Staphylococcus aureus [7] and in the data set on Candida albicans were 1.5 µM and 6 µM, respectively. The hemolysis at 0.5 h, 24 µM in data set [3] is 92%. Also, the hemolysis at 0.5 h, 3 µM in data set [5] amounted to 9%. For the same substance, the hemolysis at 0.5 h, 12 µM in data set [8] was determined as 70%. The hemolysis at 0.5 h, 6 µM in data set [9] is 18%.
For H-FLPLIGRVLSGIL-NH2 [TEMPORIN A], the minimum inhibitory concentration (MIC) in [1] was 12 µM; against Pseudomonas aeruginosa, above 24 µM; in [2], 3 µM; in the data set with Priestia megaterium, 1.5 µM; against Saccharomyces it was 3 µM; in the data set on Saccharomyces cerevisiae it was 6 µM. The MIC in the data set on Staphylococcus aureus [4] was 3 µM; against Escherichia coli, above 24 µM; against Staphylococcus capitis, 1.5 µM; in data set [6], 12 µM; against Pseudomonas syringae, above 24 µM; with Streptococcus pyogenes, 12 µM. Besides, the minimal inhibitory concentration (MIC) came to 1.5 µM in the data set on Staphylococcus aureus [7] and 12 µM against Candida albicans. Also, the hemolysis at 0.5 h, 24 µM in data set [3] came to 28%. Moreover, in data set [5], the hemolysis at 0.5 h, 3 µM amounted to 3%. In data set [8], the hemolysis at 0.5 h, 12 µM came to 6%. Further, the hemolysis at 0.5 h, 6 µM in data set [9] was determined as 4.5%.
As to H-FVPWFSKFLGRIL-NH2, the minimum inhibitory concentration (MIC) in data set [1] is 6 µM; in the data set on Pseudomonas aeruginosa, 24 µM; in [2] it was 1.5 µM; with Priestia megaterium, 1.5 µM; with Saccharomyces, 3 µM; in the data set with Saccharomyces cerevisiae, 6 µM. Further, the MIC with Staphylococcus aureus [4] stood at 3 µM; against Escherichia coli it was 12 µM; in the data set on Staphylococcus capitis it was 1.5 µM; in data set [6] it was 3 µM; in the data set with Pseudomonas syringae it was 6 µM; in the data set on Streptococcus pyogenes, 6 µM. Moreover, the MIC was 1.5 µM against Staphylococcus aureus [7] and 6 µM in the data set on Candida albicans. The hemolysis at 0.5 h, 24 µM in data set [3] was 92%. Further, the hemolysis at 0.5 h, 3 µM in [5] came out at 6%. In addition, in data set [8], the hemolysis at 0.5 h, 12 µM turned out to be 42%. In data set [9], the hemolysis at 0.5 h, 6 µM turned out to be 10%.
